Shown are actives, neighbours in structure and some others; about 1.3% of the full set was active somewhere.
proCasp3 act = activators of human procaspase-3 | recombinant procaspase-3 D3A, Ac-DEVD-pNA absorbance 405 nm | activation, % at 8.5 µM | actives 0.11% (n = 330,000);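 active = activation above the mean of all tested compounds plus 3 SD, cut at about 21% in these data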;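 note: 0% = DMSO alone and 100% = DMSO wells spiked with extra 5 µM PC-3 D3A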
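Assay system: Autoprocessing-dead procaspase-3 D3A mutant enzyme; also added: Ac-DEVD-pNA; doses: one concentration, 8.5 µM nominal, 0.8% DMSO; times: 1 h compound preincubation, 2 h substrate hydrolysis at 25 °C; technique: 405 nm absorbance of p-nitroaniline, reads at 0 and 120 min; measure: % activation between DMSO and enzyme-spiked controls; repeats: single replicate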
proCasp7 act = counter-screen for procaspase-3 activators: activators of human procaspase-7; activation, % at 8.5 µM; P55210; recombinant procaspase-7, Ac-DEVD-pNA absorbance 405 nm; D23A/D198A/D206A triple mutant, cannot self-cleave; scale: DMSO 0, 5 µM enzyme 100; actives 0.093% (n = 330,000);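 active = percent activation above the screen-wide mean plus 3 SD, cut at about 25% in these data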
Target sequence (P55210 whole entry D23A/D198A/D206A): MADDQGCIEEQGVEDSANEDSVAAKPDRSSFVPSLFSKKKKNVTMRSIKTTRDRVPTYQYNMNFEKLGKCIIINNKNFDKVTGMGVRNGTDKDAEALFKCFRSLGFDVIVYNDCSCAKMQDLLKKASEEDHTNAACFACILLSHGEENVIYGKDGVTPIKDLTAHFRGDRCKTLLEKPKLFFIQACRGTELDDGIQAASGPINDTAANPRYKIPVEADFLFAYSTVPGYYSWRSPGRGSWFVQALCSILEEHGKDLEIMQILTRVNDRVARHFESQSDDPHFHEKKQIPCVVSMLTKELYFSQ
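signal = Epi-absorbance of released pNA at 405 nm, two timepoints | assay system = Uncleavable procaspase-7 mutant enzyme | reagent = Ac-DEVD-pNA substrate, 400 µM as added | times = 1 h enzyme–compound preincubation and 2 h substrate reaction, both 25 °C | benchmarks = low DMSO alone, high DMSO plus 5 µM PC-7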
CHT allo act = allosterically activates the human high affinity choline transporter. Q9GZV3. CHT-expressing cells, membrane potential dye, choline EC20; stronger effect = higher value; LV-AA mutant CHT in HEK293 cells. B-score at 10 µM. actives 0.49% (n = 310,000);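 active = initial fluorescence not abnormally high and integrated response B-score, plate-corrected, over 3 SD above library mean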
CHT inh = inhibits the human high affinity choline transporter; actives 0.86% (n = 310,000); B-score at 10 µM; AID 488975; CHT-expressing cells, membrane potential dye, choline response; stronger effect = lower value;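 active = B-score over 3 SD under the library average, and starting fluorescence ratio not unusually high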;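 note: choline stimulus applied at its EC90 after an EC20 pre-addition; B-score computed on integrated fluorescence ratio after choline addition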
CHT inh conf = confirmation of human choline transporter CHT inhibitors; shares compounds with CHT inh; CHT-expressing cells, choline membrane potential dye; LV-to-AA substituted CHT, HEK293 cells; CHT activity remaining % of control (stronger effect = lower value), % at 10 µM; actives 70% (n = 2,400); AID 493221;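 active = choline transporter activity left, mean of duplicates at 10 µM, below buffer-only control mean minus 3 SD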;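 note: depolarization triggered by choline at its EC90 following an EC20 pre-addition; 0% = hemicholinium-3 full block and 100% = buffer-only control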
HEK293 CHT ctr = counter-screen for CHT inhibitors: effect in parental HEK293 cells. shares compounds with CHT inh. membrane potential dye, choline response; active = decrease or increase beyond buffer ±3SD. membrane potential ratio readout (active if shifted either direction beyond buffer ±3SD; no single direction) at 10 µM. actives 4% (n = 2,400);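 note: parental cells lack the transporter so any hit is non-specific; ratio is peak minus trough fluorescence over baseline after EC90 choline challenge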
The depositor's hits bear a star.

`COc1ccccc1CNC(=O)c1cccc(-c2ccc(C)c3ccccc23)n1` gave proCasp3 act 5, proCasp7 act -2, CHT allo act inactive and CHT inh inactive.
Screening CC(=O)Oc1ccc2nc(-c3ccco3)oc(=O)c2c1 returned proCasp3 act 8, proCasp7 act 5, CHT allo act inactive, CHT inh -10*, CHT inh conf inactive and HEK293 CHT ctr inactive.
`O=C(COC(=O)CN1C(=O)NC2(CCCC2)C1=O)Nc1c(Cl)cccc1C(F)(F)F` gave proCasp3 act 8, proCasp7 act 6, CHT allo act inactive and CHT inh inactive.
For CC(C)(C)C(=O)Oc1cccc(Nc2ncnc3ccccc23)c1 the results were proCasp3 act 1, proCasp7 act 2, CHT allo act inactive, CHT inh -5*, CHT inh conf 61%* and HEK293 CHT ctr inactive.
Screening CCOC(=O)c1sc(=S)n(CC)c1NC(=O)C1CC1 returned proCasp3 act 7, proCasp7 act -1, CHT allo act inactive, CHT inh -6.1*, CHT inh conf 71%* and HEK293 CHT ctr inactive.
Screening Cc1cccc(C(=O)NC(=S)NNC(=O)c2cccs2)c1 returned proCasp3 act -14, proCasp7 act -16, CHT allo act inactive, CHT inh -10*, CHT inh conf 36%* and HEK293 CHT ctr inactive.
CN1CCN(S(=O)(=O)c2ccc(Br)c3ccccc23)CC1 was read as proCasp3 act -2, proCasp7 act 12, CHT allo act inactive and CHT inh inactive.
`O=C(NNC(=S)Nc1cccc(C(F)(F)F)c1)c1ccccc1Cl` gave proCasp3 act -1, proCasp7 act 1, CHT allo act inactive, CHT inh -5.8*, CHT inh conf inactive and HEK293 CHT ctr inactive.
`CCOC(=O)C(=Cc1c[nH]c2ccc(S(=O)(=O)N(C)C)cc12)C(=O)OCC` gave proCasp3 act 2, proCasp7 act 1, CHT allo act inactive, CHT inh -6.4*, CHT inh conf 33%* and HEK293 CHT ctr inactive.
For CC(C)OC(=O)CN1CCN(C2c3ccccc3-c3ccccc32)CC1 the results were proCasp3 act -1, proCasp7 act -4, CHT allo act inactive, CHT inh -5.6*, CHT inh conf 70%* and HEK293 CHT ctr inactive.
Screening O=C(NC1CCCCC1)c1ccc(S(=O)(=O)NCc2ccco2)cc1 returned proCasp3 act 5, proCasp7 act 0, CHT allo act inactive, CHT inh -5.5*, CHT inh conf inactive and HEK293 CHT ctr inactive.
Screening C=CC(=O)N=c1sc2ccccc2n1-c1ccccc1 returned proCasp3 act -4, proCasp7 act 3, CHT allo act inactive, CHT inh -6.2*, CHT inh conf 37%* and HEK293 CHT ctr inactive.
`COc1ccc(C(C)=O)cc1COC(=O)c1ccc2c(c1)OCCO2` gave proCasp3 act 7 and proCasp7 act 1.
CCOC(=O)c1c(C)[nH]c(C)c1C(=O)COC(=O)C1CC(=O)N(CCc2ccccc2)C1 (stereo not given) was read as proCasp3 act 9 and proCasp7 act 10.
For Nc1ccc(-c2ccc(N)cc2C(F)(F)F)c(C(F)(F)F)c1 the results were proCasp3 act -2, proCasp7 act -7, CHT allo act inactive, CHT inh -5.7*, CHT inh conf 51%* and HEK293 CHT ctr inactive.
Screening O=C(CSc1c2c(nc3ccc(Cl)cc13)CCCC2)NCCCN1CCOCC1 returned proCasp3 act -7, proCasp7 act -3, CHT allo act inactive, CHT inh -8.6*, CHT inh conf 18%* and HEK293 CHT ctr inactive.
Cc1cccn2c(=O)c(C=O)c(N3CC(C)OC(C)C3)nc12 (stereo not given) was read as proCasp3 act 3, proCasp7 act -7, CHT allo act inactive and CHT inh inactive.

From PubChem BioAssay
